ChEMBL document CHEMBL1671691 (Antimicrob Agents Chemother, 2010)
Active and inactive are the calls of the source. The rule behind the calls is not given here.

Legend:
Influenza B virus [1] = test: microbe, parasite or virus in culture; conditions: (B/Rochester/01/2001), MDCK, 72 h
Influenza A virus [2] = test: Antiviral activity against 0.001 MOI adamantane-resistant zanamivir-,oseltamivir-susceptible Influenza A virus (A/pdm/Mexico/4604/2009(H1N1)) harboring M2 V28I, S31N mutant infected in MDCK cells assessed as determination of viral titer in cell culture at 1.6 uM after 24 hrs by immunofluorescence assay; type: functional, organism-based; conditions: Influenza A virus (A/Mexico/4604/2009(H1N1))
Method in brief: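 Focus inhibition assay: confluent MDCK monolayers infected at MOI ∼0.001–0.1. Adsorption 1 h at 4°C, washed twice, then DMEM with 2 μg/ml TPCK-trypsin and drug for 24 h at 37°C. Cells fixed in methanol/acetic acid at −20°C, immunostained with anti-NP monoclonals and FITC secondary, and foci counted. Supernatants also titrated by focus assay. Quadruplicate on two occasions.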

Influenza A virus [3] = test: Antiviral activity against adamantane-resistant zanamivir-,oseltamivir-susceptible Influenza A virus (A/Massachusetts/03/2009(H3N2)) harboring M2 S31N mutant infected in MDCK cells assessed as inhibition of viral replication after 3 days by microscopic analysis using crystal violet stain; type: functional, organism-based
Method in brief: (§1)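 Confluent MDCK-ATCC monolayers infected with virus diluted to give 15–45 plaques/well. Adsorption 1 h at 37°C without drug, then washed. Overlaid with 0.8% agarose in MEM containing drug plus TPCK-trypsin: 3 μg/ml for seasonal viruses, 2 μg/ml for 2009 A(H1N1). Incubated 3 days at 37°C, 5% CO2. Ethanol-fixed, crystal violet-stained, plaques counted. EC50 by curve fit; duplicates on three occasions, mean ± SD.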

Influenza A virus [4] = test: Antiviral activity against Influenza A virus (A/Washington/29/2009(H1N1)) harboring neuraminidase H275Y mutant infected in MDCK cells from Mill Hill assessed as inhibition of viral replication after 3 days by microscopic analysis using crystal violet stain; type: functional
Influenza A virus [5] = test: Antiviral activity against adamantane-resistant zanamivir-,oseltamivir-susceptible Influenza A virus (A/pdm/California/07/2009 (H1N1)) harboring M2 V28I, S31N mutant infected in MDCK cells assessed as inhibition of viral replication after 3 days by microscopic analysis using crystal violet stain; type: functional, organism-based, A/California/07/2009(H1N1)
Method in brief: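 Plaque reduction on confluent MDCK-ATCC monolayers: pretitrated virus (15–45 plaques per well) adsorbed 1 h at 37°C without drug, then washed with PBS. Agarose overlay (0.8%, in MEM) with drug added, 3 days at 37°C. Cells fixed with 70% ethanol, stained with crystal violet, plaques counted. EC50 from curve fitting, averaged over three separate experiments in duplicate, ± SD.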

[6] = Antiviral activity against adamantane-resistant zanamivir-,oseltamivir-susceptible Influenza B virus (B/Illinois/47/2005) infected in MDCK cells assessed as inhibition of viral replication after 3 days by microscopic analysis using crystal violet stain; type: functional, cell-based; conditions: 72 h
Influenza B virus [7] = test: Antiviral activity against oseltamivir-susceptible zanamivir-, adamantane-resistant Influenza B virus B/Memphis/20/1996 harboring neuraminidase R152K mutant infected in MDCK cells assessed as inhibition of viral replication after 3 days by microscopic analysis using crystal violet stain; type: functional, cell-based, B/Memphis/20/96
Influenza B virus [8] = test: microbe, parasite or virus in culture; conditions: B/New York/22/2008, MDCK, 72 h
Influenza A virus [9] = test: Antiviral activity against adamantane-susceptible zanamivir-, oseltamivir-resistant Influenza A virus (A/Brazil/1633/2008(H1N1)) harboring neuraminidase Q136K mutant infected in MDCK cells assessed as inhibition of viral replication after 3 days by microscopic analysis using crystal violet stain; type: functional, organism-based
Influenza A virus [10] = test: (§2) Antiviral activity against oseltamivir-susceptible zanamivir-, adamantane-resistant Influenza A virus (A/pdm/Washington/29/2009 (H1N1)) harboring M2 V28I, S31N mutant and neuraminidase H274Y mutant infected in MDCK cells assessed as inhibition of viral replication after 3 days by microscopic analysis using crystal violet stain; type: functional, organism-based, Influenza A virus (A/Washington/29/2009(H1N1))
Influenza A virus [11] = test: Antiviral activity against adamantane-resistant zanamivir-,oseltamivir-susceptible Influenza A virus (A/New Hampshire/01/2009(H3N2)) harboring M2 S31N mutant infected in MDCK cells assessed as inhibition of viral replication after 3 days by microscopic analysis using crystal violet stain; type: functional, organism-based
Method in brief: as §1

Influenza A virus [12] = test: as §2, with “(A/Luhansk/18/2008(H1N1))” for “(A/pdm/Washington/29/2009 (H1N1))”, “neuraminidase H274Y” for “M2 V28I, S31N”, “M2 G34E” for “neuraminidase H274Y”; type: functional, organism-based
Influenza A virus [13] = test: (§3) Antiviral activity against oseltamivir-susceptible zanamivir-, adamantane-resistant Influenza A virus (A/Texas/12/2007 (clone)(H3N2)) harboring neuraminidase E119V mutant and harboring M2 S31N mutant infected in MDCK cells assessed as inhibition of viral replication after 3 days by microscopic analysis using crystal violet stain; type: functional, organism-based, Influenza A virus (A/Texas/12/2007(H3N2))
Method in brief: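 MDCK-ATCC confluent monolayers infected with pretitrated virus (15–45 plaques per well), 1 h adsorption at 37°C, 5% CO2, without drug. Inoculum removed, PBS wash, then 0.8% agarose overlay in MEM with drug and 3 μg/ml TPCK-trypsin. 3 days at 37°C, ethanol fixation, crystal violet stain, plaques counted. EC50 by curve fit, mean of three experiments in duplicate ± SD.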

Influenza B virus [14] = test: Antiviral activity against oseltamivir-susceptible zanamivir-, adamantane-resistant Influenza B virus (B/Michigan/20/2005) harboring neuraminidase H274Y mutant infected in MDCK cells assessed as inhibition of viral replication after 3 days by microscopic analysis using crystal violet stain; type: functional, cell-based
Influenza A virus [15] = test: as §3, with “E119I” for “E119V”; type: functional, organism-based, Influenza A virus (A/Texas/12/2007(H3N2))
Influenza A virus [16] = test: Antiviral activity against adamantane-resistant zanamivir-,oseltamivir-susceptible Influenza A virus (A/Wisconsin/16/2008(H1N1)) harboring neuraminidase H274Y mutant infected in MDCK cells assessed as inhibition of viral replication after 3 days by microscopic analysis using crystal violet stain; type: functional, organism-based
Method in brief: as §1

Influenza A virus [17] = test: Antiviral activity against Influenza A virus (A/Washington/29/2009(H1N1)) harboring neuraminidase H275Y mutant infected in MDCK cells from ATCC assessed as log reduction in viral titer at 1.6 uM after 24 hrs by immunofluorescent assay; type: functional
Method in brief: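 Yield reduction in MDCK-ATCC or MDCK-Mill Hill cells infected at MOI ∼0.01. Adsorption 1 h at 4°C, washed, then DMEM with 2 μg/ml TPCK-trypsin and drug. At 24 h, supernatants were titrated by immunofluorescent focus assay on MDCK cells with anti-NP monoclonals and FITC secondary. Titres as log10 FFU per 100 μl; detection limit <10 FFU. Quadruplicate, mean ± SD.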

Influenza A virus [18] = test: Antiviral activity against oseltamivir-susceptible zanamivir-, adamantane-resistant Influenza A virus (A/Wuhan/395/1995-like (H3N2)) harboring neuraminidase E119V mutant infected in MDCK cells assessed as inhibition of viral replication after 3 days by microscopic analysis using crystal violet stain; type: functional, organism-based
Influenza A virus [19] = test: Antiviral activity against adamantane-resistant zanamivir-,oseltamivir-susceptible Influenza A virus (A/pdm/Mexico/4604/2009(H1N1)) harboring M2 V28I, S31N mutant infected in MDCK cells assessed as determination of viral titer in cell culture at 128 uM after 24 hrs by immunofluorescence assay; type: functional, organism-based; conditions: Influenza A virus (A/Mexico/4604/2009(H1N1))
Method in brief: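 MDCK cells (ATCC or Mill Hill) infected with 2009 pandemic H1N1 at MOI ~0.01, 1 h adsorption at 4°C, washed. DMEM with 2 μg/ml TPCK-trypsin plus drug for 24 h at 37°C. Supernatants titrated on MDCK cells by focus formation: methanol/acetic acid fixation, anti-nucleoprotein MAbs, FITC secondary, foci counted. Titre as log10 FFU per 100 μl; detection limit <10 FFU; quadruplicate wells.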

For `NC(=O)c1nc(F)cnc1O` [FAVIPIRAVIR], the EC50 (Influenza B virus [1]) was 1.4 µM, the Activity (Influenza A virus [2]) was “Active” and the EC50 (Influenza A virus [3]) was 4.2 µM. It also gave a log10FFU (Influenza A virus [4]) of 6.32, an EC50 (Influenza A virus [5]) of 1.4 µM and an EC50 [6] of 4.01 µM. The EC50 (Influenza B virus [7]) was 0.57 µM, the EC50 (Influenza B virus [8]) was 5.3 µM and the EC50 (Influenza A virus [9]) was 0.83 µM. The EC50 (Influenza A virus [10]) was 6.62 µM, the EC50 (Influenza A virus [11]) was 4.08 µM and the EC50 (Influenza A virus [12]) was 2.93 µM. The EC50 (Influenza A virus [13]) was 5.22 µM, the EC50 (Influenza B virus [14]) was 5.03 µM and the EC50 (Influenza A virus [15]) was 3.95 µM. It also gave an EC50 (Influenza A virus [16]) of 2.87 µM, a log10FFU (Influenza A virus [17]) of 4.2 and an EC50 (Influenza A virus [18]) of 5.41 µM. The Activity (Influenza A virus [19]) was “Active”.
